Measured values as given in ChEMBL document CHEMBL4038284, “Synthesis of novel quinoline-based 4,5-dihydro-1H-pyrazoles as potential anticancer, antifungal, antibacterial and antiprotozoal agents” (Eur J Med Chem, 2017).

How the values were obtained:
Assay type in all cases: functional
SK-MEL-5 = experiment: Growth inhibition of human SK-MEL-5 cells incubated for 48 hrs by sulforhodamine B assay; conditions: SK-MEL-5, 48 h
How it was run: (§1)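 NCI 60-line screen. Cells in RPMI-1640 with 5% FBS and 2 mM L-glutamine, preincubated 24 h, then time-zero plates TCA-fixed. Compounds from DMSO stocks given at five final concentrations (100, 10, 1.0, 0.1, 0.01 µM) for 48 h at 37 °C, 5% CO2. Cells fixed with 10% TCA, SRB-stained, read at 515 nm. GI50 is the concentration giving 50% lower net protein increase versus control.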

T47D = experiment: Growth inhibition of human T47D cells incubated for 48 hrs by sulforhodamine B assay
How it was run: (§2)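 NCI-60 panel cells grown in RPMI-1640 with 5% FBS and 2 mM L-glutamine, preincubated 24 h at 37 °C/5% CO2. Time-zero plates were TCA-fixed at compound addition. DMSO stocks were diluted in medium and tested at five final concentrations (100, 10, 1.0, 0.1, 0.01 µM) for 48 h. Cells were TCA-fixed, stained with SRB and read at 515 nm. GI50 = 50% lower net protein increase versus control.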

LOX IMVI = experiment: Growth inhibition of human LOXIMVI cells incubated for 48 hrs by sulforhodamine B assay
How it was run: (§3)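 Five-dose NCI SRB assay at 100, 10, 1.0, 0.1 and 0.01 μM for 48 h at 37 °C, 5% CO2. Medium was RPMI-1640 with 5% FBS and 2 mM glutamine. Time-zero plates were TCA-fixed at compound addition, A515 read after SRB staining. GI50 was solved from [(Ti−Tz)/(C−Tz)]×100 = 50. Values beyond the tested range are given as > or <.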

COLO 205 = experiment: Growth inhibition of human COLO205 cells incubated for 48 hrs by sulforhodamine B assay; conditions: COLO 205, 48 h
How it was run: (§4)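 NCI five-dose SRB assay (100, 10, 1.0, 0.1, 0.01 µM) with 48 h exposure in RPMI-1640 with 5% FBS and 2 mM L-glutamine. Cells fixed with TCA and stained with SRB, read at 515 nm. GI50 is the concentration where [(Ti−Tz)/(C−Tz)]×100 = 50.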

MCF7 = experiment: Growth inhibition of human MCF7 cells incubated for 48 hrs by sulforhodamine B assay; conditions: MCF7, 48 h; how it was run: as §1
MOLT-4 = experiment: Growth inhibition of human MOLT4 cells incubated for 48 hrs by sulforhodamine B assay; conditions: MOLT-4, 48 h; how it was run: as §1
SF-268 = experiment: Growth inhibition of human SF268 cells incubated for 48 hrs by sulforhodamine B assay; conditions: SF-268, 48 h; how it was run: as §3
HOP-62 = experiment: Growth inhibition of human HOP62 cells incubated for 48 hrs by sulforhodamine B assay; conditions: HOP-62, 48 h; how it was run: as §4
EKVX = experiment: Growth inhibition of human EKVX cells incubated for 48 hrs by sulforhodamine B assay; how it was run: as §4
M14 = experiment: Growth inhibition of human M14 cells incubated for 48 hrs by sulforhodamine B assay; conditions: M14, 48 h; how it was run: as §3
UACC-62 = experiment: Growth inhibition of human UACC62 cells incubated for 48 hrs by sulforhodamine B assay; conditions: UACC-62, 48 h; how it was run: as §1
HCT-116 = experiment: Growth inhibition of human HCT116 cells incubated for 48 hrs by sulforhodamine B assay; conditions: HCT-116, 48 h; how it was run: as §4
Malme-3M = experiment: Growth inhibition of human MALME-3M cells incubated for 48 hrs by sulforhodamine B assay; how it was run: as §3
NCI-H460 = experiment: Growth inhibition of human NCI-H460 cells incubated for 48 hrs by sulforhodamine B assay; conditions: NCI-H460, 48 h; how it was run: as §3
U-251 = experiment: Growth inhibition of human U251 cells incubated for 48 hrs by sulforhodamine B assay; conditions: U-251, 48 h; how it was run: as §2
CCRF-CEM = experiment: Growth inhibition of human CCRF-CEM cells incubated for 48 hrs by sulforhodamine B assay; how it was run: as §1
NCI-H522 = experiment: Growth inhibition of human NCI-H522 cells incubated for 48 hrs by sulforhodamine B assay; conditions: NCI-H522, 48 h; how it was run: as §1
SK-OV-3 = experiment: Growth inhibition of human SKOV3 cells incubated for 48 hrs by sulforhodamine B assay; conditions: SK-OV-3, 48 h; how it was run: as §1
UO-31 = experiment: Growth inhibition of human UO31 cells incubated for 48 hrs by sulforhodamine B assay; conditions: UO-31, 48 h; how it was run: as §2
SN12C = experiment: Growth inhibition of human SN12C cells incubated for 48 hrs by sulforhodamine B assay; how it was run: as §2
OVCAR-5 = experiment: Growth inhibition of human OVCAR5 cells incubated for 48 hrs by sulforhodamine B assay; conditions: OVCAR-5, 48 h; how it was run: as §1
A549 = experiment: Growth inhibition of human A549/ATCC cells incubated for 48 hrs by sulforhodamine B assay; conditions: A549, 48 h; how it was run: as §1
PC-3 = experiment: Growth inhibition of human PC3 cells incubated for 48 hrs by sulforhodamine B assay; conditions: PC-3, 48 h; how it was run: as §3
RXF 393 = experiment: Growth inhibition of human RXF393 cells incubated for 48 hrs by sulforhodamine B assay; conditions: RXF 393, 48 h; how it was run: as §3
SW-620 = experiment: Growth inhibition of human SW620 cells incubated for 48 hrs by sulforhodamine B assay; conditions: SW-620, 48 h; how it was run: as §2
SF-539 = experiment: Growth inhibition of human SF539 cells incubated for 48 hrs by sulforhodamine B assay; conditions: SF-539, 48 h; how it was run: as §2
TK-10 = experiment: Growth inhibition of human TK10 cells incubated for 48 hrs by sulforhodamine B assay; conditions: TK-10, 48 h; how it was run: as §1
DU-145 = experiment: Growth inhibition of human DU145 cells incubated for 48 hrs by sulforhodamine B assay; conditions: DU-145, 48 h; how it was run: as §4
K562 = experiment: Growth inhibition of human K562 cells incubated for 48 hrs by sulforhodamine B assay; conditions: K562, 48 h; how it was run: as §1
HCT-15 = experiment: Growth inhibition of human HCT15 cells incubated for 48 hrs by sulforhodamine B assay; conditions: HCT-15, 48 h; how it was run: as §1
786-0 = experiment: Growth inhibition of human 786-0 cells incubated for 48 hrs by sulforhodamine B assay; conditions: 786-0, 48 h; how it was run: as §4
SR = experiment: Growth inhibition of human SR cells incubated for 48 hrs by sulforhodamine B assay; how it was run: as §1
[1] = read-out: LC50 (the source's name)

Which GI50 (SK-MEL-5) does the source give for `COc1ccc(C(=O)/C=C/c2cccc(Nc3ccnc4cc(Cl)ccc34)c2)cc1` here?
The GI50 was 1.32 µM.

What about the CC50 (SK-MEL-5; [1]) of the same compound?
The CC50 was greater than 100 µM.

And the GI50 (T47D)?
Its GI50 is 0.66 µM.

And the CC50 (T47D; [1])?
The CC50 was greater than 100 µM.

What about the GI50 (LOX IMVI) of the same compound?
Its GI50 is 1.58 µM.

What about the CC50 (LOX IMVI; [1]) of the same compound?
The CC50 was greater than 100 µM.

And the GI50 (COLO 205)?
Its GI50 is 3.85 µM.

And the CC50 (COLO 205; [1])?
The CC50 was greater than 100 µM.

And the GI50 (MCF7)?
Its GI50 is 1.82 µM.

What about the CC50 (MCF7; [1]) of the same compound?
Its CC50 is greater than 100 µM.

And the GI50 (MOLT-4)?
The GI50 was 2.9 µM.

What about the CC50 (MOLT-4; [1]) of the same compound?
Its CC50 is greater than 100 µM.

What about the GI50 (SF-268) of the same compound?
The GI50 was 2.47 µM.

What about the CC50 (SF-268; [1]) of the same compound?
Its CC50 is greater than 100 µM.

What about the GI50 (HOP-62) of the same compound?
Its GI50 is 1.44 µM.

What about the CC50 (HOP-62; [1]) of the same compound?
Its CC50 is greater than 100 µM.

And the GI50 (EKVX)?
Its GI50 is 1.75 µM.

What about the LC50 (EKVX) of the same compound?
Its LC50 is greater than 100 µM.

And the GI50 (M14)?
Its GI50 is 1.6 µM.

What about the CC50 (M14; [1]) of the same compound?
Its CC50 is greater than 100 µM.

What about the GI50 (UACC-62) of the same compound?
The GI50 was 1.19 µM.

And the CC50 (UACC-62; [1])?
Its CC50 is greater than 100 µM.

And the GI50 (HCT-116)?
Its GI50 is 0.84 µM.

And the LC50 (concentration killing 50% of cells) (HCT-116)?
Its LC50 (concentration killing 50% of cells) is greater than 100 µM.

What about the GI50 (Malme-3M) of the same compound?
Its GI50 is 1.79 µM.

What about the CC50 (Malme-3M; [1]) of the same compound?
Its CC50 is greater than 100 µM.

What about the GI50 (NCI-H460) of the same compound?
The GI50 was 2.23 µM.

And the CC50 (NCI-H460; [1])?
Its CC50 is greater than 100 µM.

What about the GI50 (U-251) of the same compound?
The GI50 was 1.73 µM.

And the CC50 (U-251; [1])?
Its CC50 is 23.7 µM.

And the GI50 (CCRF-CEM)?
Its GI50 is 2.88 µM.

What about the CC50 (CCRF-CEM; [1]) of the same compound?
The CC50 was greater than 100 µM.

And the GI50 (NCI-H522)?
The GI50 was 1.88 µM.

What about the CC50 (NCI-H522; [1]) of the same compound?
The CC50 was greater than 100 µM.

What about the GI50 (SK-OV-3) of the same compound?
Its GI50 is 2.22 µM.

And the CC50 (SK-OV-3; [1])?
The CC50 was greater than 100 µM.

What about the GI50 (UO-31) of the same compound?
The GI50 was 1.03 µM.

What about the GI50 (SN12C) of the same compound?
The GI50 was 1.3 µM.

What about the CC50 (SN12C; [1]) of the same compound?
The CC50 was greater than 100 µM.

What about the GI50 (OVCAR-5) of the same compound?
Its GI50 is 2.6 µM.

And the CC50 (OVCAR-5; [1])?
Its CC50 is greater than 100 µM.

What about the GI50 (A549) of the same compound?
Its GI50 is 2.78 µM.

And the LC50 (concentration giving 50% net cell kill) (A549)?
The LC50 (concentration giving 50% net cell kill) was greater than 100 µM.

And the GI50 (PC-3)?
Its GI50 is 2.51 µM.

And the CC50 (PC-3; [1])?
The CC50 was greater than 100 µM.

What about the GI50 (RXF 393) of the same compound?
Its GI50 is 1.82 µM.

And the CC50 (RXF 393; [1])?
The CC50 was greater than 100 µM.

What about the GI50 (SW-620) of the same compound?
Its GI50 is 1.98 µM.

What about the CC50 (SW-620; [1]) of the same compound?
The CC50 was greater than 100 µM.

What about the GI50 (SF-539) of the same compound?
Its GI50 is 1.7 µM.

What about the CC50 (SF-539; [1]) of the same compound?
The CC50 was greater than 100 µM.

And the GI50 (TK-10)?
Its GI50 is 1.64 µM.

What about the CC50 (TK-10; [1]) of the same compound?
The CC50 was greater than 100 µM.

And the GI50 (DU-145)?
The GI50 was 2.45 µM.

What about the CC50 (DU-145; [1]) of the same compound?
The CC50 was greater than 100 µM.

And the GI50 (K562)?
The GI50 was 1.64 µM.

What about the CC50 (K562; [1]) of the same compound?
Its CC50 is 83.8 µM.

And the GI50 (HCT-15)?
Its GI50 is 2.04 µM.

And the CC50 (HCT-15; [1])?
The CC50 was greater than 100 µM.

What about the GI50 (786-0) of the same compound?
The GI50 was 1.48 µM.

And the LC50 (786-0)?
Its LC50 is 77.7 µM.

What about the GI50 (SR) of the same compound?
The GI50 was 0.49 µM.

What about the CC50 (SR; [1]) of the same compound?
The CC50 was greater than 100 µM.
